Data reported in ChEMBL document CHEMBL5303300, “EUbOPEN Chemogenomics Library - Multiplex” (2023).
“And” between values parts separate entries of the source, which are not always exact repeats. Identical values can stand only once.

Experiments:
[1] = tested on: Fibroblast; test: Multiplex assay against human fibroblast; type: toxicity, cell-based; details: number of replicates 2
Method in brief: (§1)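 Live cells were stained at seeding with Hoechst33342, BioTracker Green Microtubule Cytoskeleton Dye, MitoTracker Red and Annexin V Alexa Fluor 680, then imaged on a CQ1 microscope at 37°C and 5% CO2 after compound addition. CellPathfinder machine-learning gating split cells into Hoechst high-intensity objects or normal cells. Normal cells were split into healthy, pyknosed or fragmented nuclei, and pyknosed cells into mitotic or apoptotic. Tubulin, mitochondrial-mass and membrane-permeability phenotypes are per cents of healthy-nucleus cells.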

[2] = tested on: HEK-293T; test: Multiplex assay against HEK293T; type: toxicity, cell-based; details: human, number of replicates 2; method in brief: as §1
[3] = 12 h, 1 µM, compound concentration 1 uM
[4] = 12 h, 10 µM, compound concentration 10 uM
[5] = 24 h, 1 µM, compound concentration 1 uM
[6] = 24 h, 10 µM, compound concentration 10 uM
[7] = 48 h, 1 µM, compound concentration 1 uM
[8] = 48 h, 10 µM, compound concentration 10 uM

Compound: CC1=C(C)C(=O)C(C(CCCCCC(=O)O)c2ccccc2)=C(C)C1=O (stereo not drawn) [SERATRODAST]
- Population Apoptotic (%) [1, 3]: 50% and 60%
- Population Fragmented Nuclei (%) [1, 3]: 6% and 11%
- Population Healthy Nuclei (%) [1, 3]: 57% and 79%
- Population Hoechst High Intensity Objects (%) [1, 3]: 0%
- Population Membrane Permeable-Phenotype (%) [1, 3]: 5% and 2%
- Population Mitochondria Different-Phenotype (%) [1, 3]: 0% and 2%
- Population Mitotic Cells (%) [1, 3]: 50% and 40%
- Population Normal (%) [1, 3]: 99% and 100%
- Population Tubulin-Different-Phenotype (%) [1, 3]: 5% and 3%
- Total Cell Count [1, 3]: 128 and 228
- Population Apoptotic (%) [1, 4]: 35% and 25%
- Population Fragmented Nuclei (%) [1, 4]: 12% and 18%
- Population Healthy Nuclei (%) [1, 4]: 79% and 75%
- Population Hoechst High Intensity Objects (%) [1, 4]: 0%
- Population Membrane Permeable-Phenotype (%) [1, 4]: 6% and 5%
- Population Mitochondria Different-Phenotype (%) [1, 4]: 1%
- Population Mitotic Cells (%) [1, 4]: 64% and 75%
- Population Normal (%) [1, 4]: 100%
- Population Pyknosed Nuclei (%) [1, 4]: 8% and 6%
- Population Tubulin-Different-Phenotype (%) [1, 4]: 15% and 8%
- Total Cell Count [1, 4]: 167 and 192
- Population Apoptotic (%) [1, 5]: 67% and 52%
- Population Fragmented Nuclei (%) [1, 5]: 3% and 13%
- Population Healthy Nuclei (%) [1, 5]: 64% and 76%
- Population Hoechst High Intensity Objects (%) [1, 5]: 0%
- Population Membrane Permeable-Phenotype (%) [1, 5]: 7% and 2%
- Population Mitochondria Different-Phenotype (%) [1, 5]: 1% and 0%
- Population Mitotic Cells (%) [1, 5]: 32% and 47%
- Population Normal (%) [1, 5]: 99% and 100%
- Population Tubulin-Different-Phenotype (%) [1, 5]: 9% and 1%
- Total Cell Count [1, 5]: 128 and 230
- Population Fragmented Nuclei (%) [1, 6]: 11% and 14%
- Population Healthy Nuclei (%) [1, 6]: 81%
- Population Hoechst High Intensity Objects (%) [1, 6]: 0%
- Population Membrane Permeable-Phenotype (%) [1, 6]: 3%
- Population Mitochondria Different-Phenotype (%) [1, 6]: 0% and 1%
- Population Mitotic Cells (%) [1, 6]: 36% and 85%
- Population Normal (%) [1, 6]: 100%
- Population Pyknosed Nuclei (%) [1, 6]: 6% and 3%
- Population Tubulin-Different-Phenotype (%) [1, 6]: 8% and 9%
- Total Cell Count [1, 6]: 171 and 193
- Population Apoptotic (%) [1, 7]: 79% and 52%
- Population Fragmented Nuclei (%) [1, 7]: 9% and 16%
- Population Healthy Nuclei (%) [1, 7]: 65% and 75%
- Population Hoechst High Intensity Objects (%) [1, 7]: 0%
- Population Membrane Permeable-Phenotype (%) [1, 7]: 3% and 1%
- Population Mitochondria Different-Phenotype (%) [1, 7]: 0%
- Population Mitotic Cells (%) [1, 7]: 20% and 47%
- Population Normal (%) [1, 7]: 99% and 100%
- Population Tubulin-Different-Phenotype (%) [1, 7]: 3% and 2%
- Total Cell Count [1, 7]: 133 and 248
- Population Apoptotic (%) [1, 8]: 40% and 36%
- Population Fragmented Nuclei (%) [1, 8]: 15% and 21%
- Population Healthy Nuclei (%) [1, 8]: 81% and 73%
- Population Hoechst High Intensity Objects (%) [1, 8]: 0%
- Population Membrane Permeable-Phenotype (%) [1, 8]: 2% and 1%
- Population Mitochondria Different-Phenotype (%) [1, 8]: 0%
- Population Mitotic Cells (%) [1, 8]: 60% and 63%
- Population Normal (%) [1, 8]: 100%
- Population Pyknosed Nuclei (%) [1, 8]: 2% and 5%
- Population Tubulin-Different-Phenotype (%) [1, 8]: 6% and 5%
- Total Cell Count [1, 8]: 171 and 213
- Population Apoptotic (%) [2, 3]: 63% and 56%
- Population Fragmented Nuclei (%) [2, 3]: 4% and 5%
- Population Healthy Nuclei (%) [2, 3]: 78% and 82%
- Population Hoechst High Intensity Objects (%) [2, 3]: 12% and 8%
- Population Membrane Permeable-Phenotype (%) [2, 3]: 2% and 0%
- Population Mitochondria Different-Phenotype (%) [2, 3]: 18% and 13%
- Population Mitotic Cells (%) [2, 3]: 36% and 43%
- Population Normal (%) [2, 3]: 87% and 91%
- Population Pyknosed Nuclei (%) [2, 3]: 17% and 12%
- Population Tubulin-Different-Phenotype (%) [2, 3]: 49% and 39%
- Total Cell Count [2, 3]: 511 and 624
- Population Apoptotic (%) [2, 4]: 47% and 51%
- Population Fragmented Nuclei (%) [2, 4]: 4% and 5%
- Population Healthy Nuclei (%) [2, 4]: 87% and 85%
- Population Hoechst High Intensity Objects (%) [2, 4]: 7%
- Population Membrane Permeable-Phenotype (%) [2, 4]: 4% and 2%
- Population Mitochondria Different-Phenotype (%) [2, 4]: 8% and 11%
- Population Mitotic Cells (%) [2, 4]: 52% and 48%
- Population Normal (%) [2, 4]: 92%
- Population Pyknosed Nuclei (%) [2, 4]: 7% and 9%
- Population Tubulin-Different-Phenotype (%) [2, 4]: 39% and 43%
- Total Cell Count [2, 4]: 857 and 708
- Population Apoptotic (%) [2, 5]: 52% and 55%
- Population Fragmented Nuclei (%) [2, 5]: 6% and 7%
- Population Healthy Nuclei (%) [2, 5]: 79% and 81%
- Population Hoechst High Intensity Objects (%) [2, 5]: 9%
- Population Membrane Permeable-Phenotype (%) [2, 5]: 1%
- Population Mitochondria Different-Phenotype (%) [2, 5]: 3%
- Population Mitotic Cells (%) [2, 5]: 47% and 44%
- Population Normal (%) [2, 5]: 90%
- Population Pyknosed Nuclei (%) [2, 5]: 13% and 10%
